An excerpt weighted towards active compounds, which were near 5.9% of everything screened.
GASC1 inh = blocks human GASC-1 (KDM4C) demethylase activity. Q9H3R0. GST-KDM4C 2-372, H3K9me3 peptide, LANCE TR-FRET. inhibition, % at 12.5 µM. 0.15% of 96,000 active. AID 720574;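 active = mean replicate inhibition above about 25%, with at least 55% of replicates also reaching it, limit read from the data, passing the limit was not always enough; inconclusive = only one of those two conditions met; inactive = neither condition met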
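Material: N-terminal GST-fused human GASC-1 (KDM4C) fragment, residues 2-372. Input: 10 nM enzyme. Incubation: enzyme reaction 30 min, then detection 60 min, both room temperature. Doses: one test concentration per compound. Read-out basis: inhibition from TR-FRET ratio decrease. Detection: LANCE TR-FRET, excitation 340 nm, emissions 618 and 671 nm.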
IDH1 R132H inh = IDH1 R132H (human) inhibition | AID 624101 | inhibition, % at 10 µM | IDH1 R132H reductase, diaphorase/resazurin fluorescence, 60 min | O75874 | 0.18% of 70,000 active; in the data active = inhibition above about 34%; inconclusive = no clear call, values can overlap the other calls; inactive = below about 11%
Target sequence (O75874 whole entry R132H): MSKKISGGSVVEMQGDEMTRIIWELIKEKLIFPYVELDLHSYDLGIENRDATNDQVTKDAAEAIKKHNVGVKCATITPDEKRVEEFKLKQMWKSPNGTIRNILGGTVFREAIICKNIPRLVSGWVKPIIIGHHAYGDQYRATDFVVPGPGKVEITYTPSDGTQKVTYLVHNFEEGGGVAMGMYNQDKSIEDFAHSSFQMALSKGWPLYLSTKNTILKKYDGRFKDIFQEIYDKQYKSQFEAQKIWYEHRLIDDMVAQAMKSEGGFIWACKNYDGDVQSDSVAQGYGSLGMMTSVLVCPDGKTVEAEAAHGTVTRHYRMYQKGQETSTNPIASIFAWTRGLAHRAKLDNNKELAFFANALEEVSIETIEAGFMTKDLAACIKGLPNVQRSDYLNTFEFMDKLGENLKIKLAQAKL
Pf Dd2 inh = inhibitors of Plasmodium falciparum Dd2 growth; P. falciparum Dd2 growth, SYBR Green, 72 h; stronger effect = lower value; activity change, % at 10 µM; 2.3% of 94,000 active; in the data active = activity change below about -80%; inconclusive = no clear call, values can overlap the other calls
Tcruzi prolif = inhibitors of T. cruzi proliferation. 5.9% of 77,000 active. T. cruzi beta-gal in NIH3T3, GalScreen luminescence, 90 h. inhibition, % at 8.34 µM;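 active = mean inhibition above about 93%, with at least 55% of replicates each passing it, limit read from the data, passing the limit was not always enough; inconclusive = only one of those two conditions holds; inactive = neither condition holds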
Hits are given with their value; 0 = inactive; ? = inconclusive; - = no result given; ! = a repeat was not active.

SMILES | GASC1 inh | IDH1 R132H inh | Pf Dd2 inh | Tcruzi prolif
Cc1noc(C)c1NC(=O)Nc1ccc2c(c1)C(=O)N([C@@H](C)CO)C[C@H](C)[C@H](CN(C)Cc1ccc3c(c1)OCO3)OCCCC[C@H](C)O2 | 0 | - | 0 | 0
NCC[C@H]1CC[C@@H](NS(=O)(=O)c2ccc(Cl)cc2)[C@@H](CO)O1 | 0 | 0 | 0 | 0
C[C@H](CO)N1C[C@H](C)[C@H](CN(C)C(=O)C2CCCCC2)Oc2ncc(/C=C/c3ccccc3)cc2C1=O | 0 | 0 | ? | 0
C[C@H](O)C#Cc1ccc2c(c1)O[C@@H](CN(C)Cc1ccccc1)[C@H](C)CN([C@@H](C)CO)S2(=O)=O | - | - | 0 | 0
COc1ccccc1CN1C[C@@H](C)[C@@H](OC)CN(C)C(=O)c2ccc(NC(C)=O)cc2OC[C@@H]1C | 0 | 0 | 0 | 0
CCCN(C)C[C@@H]1OCCCC[C@H](C)Oc2ccc(NC(=O)Nc3cccc4ccccc34)cc2C(=O)N([C@H](C)CO)C[C@@H]1C | 0 | 0 | -88 | -
O=C(NC[C@@H]1[C@@H](c2ccccc2)[C@H](CO)N1Cc1ccccn1)C1CCC1 | 0 | - | 0 | 0
C[C@@H]1CN([C@@H](C)CO)C(=O)c2cccc(NC(=O)Nc3cccc4ccccc34)c2O[C@@H]1CN(C)Cc1ccc(C(=O)Nc2ccccc2N)cc1 | 0 | - | -92.4 | -
C[C@@H]1CN([C@H](C)CO)C(=O)c2cc(NC(=O)Nc3ccccc3)ccc2O[C@@H](C)CCCCO[C@@H]1CN(C)C(=O)C1CCCCC1 | - | 0 | -86 | 0
COc1ccc(S(=O)(=O)N(C)C[C@H]2OCCCC[C@H](C)Oc3ccc(NS(=O)(=O)c4cccs4)cc3C(=O)N([C@H](C)CO)C[C@H]2C)cc1 | 0 | - | -81.0 | 0
C[C@@H]1CN([C@H](C)CO)C(=O)c2cc(NC(=O)C3CCCCC3)ccc2O[C@@H](C)CCCCO[C@H]1CN(C)Cc1ccc(Cl)c(Cl)c1 | 0 | 0 | -90.3 | 0
C[C@@H]1CN([C@H](C)CO)C(=O)c2c(c3ccccc3n2C)-c2ccccc2CO[C@@H]1CN(C)Cc1cccc2c1OCCCO2 | 0 | - | -84.5 | -
C(=C\c1ccc(C2[C@@H]3CN(Cc4nccs4)C[C@H]2N3)cc1)/c1ccccc1 (stereo partly drawn) | 0 | - | -88! | -
CNC[C@H]1Oc2ccc(NS(=O)(=O)c3ccc(C)cc3)cc2C(=O)N([C@H](C)CO)C[C@H]1C | 0 | 0 | 0 | -
COc1cccc(-c2ccc([C@H]3[C@@H](CO)N4CCCCN(Cc5cncnc5)C[C@@H]34)cc2)c1 | 0 | - | 0 | 0
COC(=O)C[C@H]1C[C@H]2c3cc(N(C)C)ccc3O[C@H]2[C@H](CO)O1 | 43 | 0 | 0 | 0
C[C@H]1CN([C@@H](C)CO)C(=O)c2c(c3ccccc3n2C)-c2ccccc2CO[C@@H]1CN(C)S(=O)(=O)c1ccc(Cl)cc1 | 0 | - | -85 | 0
CC(C)C#Cc1ccc2c(c1)O[C@@H](CN(C)C)[C@@H](C)CN([C@H](C)CO)S2(=O)=O | 60 | 75 | 0 | -
COc1cccc(NC(=O)N(C)C[C@@H]2Oc3cc(-c4ccccc4F)ccc3S(=O)(=O)N([C@H](C)CO)C[C@H]2C)c1 | 0 | - | 0 | 0
O=C(c1cccc(F)c1)N1CC(=O)N2[C@H](CO)[C@H](c3ccc(-c4cccnc4)cc3)[C@@H]2C1 | 0 | - | 0 | -
CC(C)CC#Cc1cnc2c(c1)C(=O)N([C@@H](C)CO)C[C@H](C)[C@@H](CN(C)Cc1ccc3c(c1)OCO3)O2 | 0 | 0 | 0 | 0
CCCNC(=O)N1CC2(CN(Cc3cccc(F)c3)C2)c2c([nH]c3cc(OC)ccc23)[C@H]1CO | 0 | - | 0 | -
C[C@@H]1CN([C@@H](C)CO)C(=O)c2cccc(NS(=O)(=O)c3cn(C)cn3)c2O[C@H]1CN(C)C(=O)Nc1cccc2ccccc12 | 0 | 0 | 0 | 0
C[C@@H]1CN([C@H](C)CO)C(=O)c2cc(NC(=O)c3ccncc3)ccc2O[C@H]1CN(C)C(=O)Nc1ccc2c(c1)OCO2 | 0 | 0 | 0 | 0
CCC(=O)N(C)C[C@H]1Oc2ncc(Br)cc2C(=O)N([C@@H](C)CO)C[C@@H]1C | 0 | 0 | 0 | -
SMILES | GASC1 inh | IDH1 R132H inh | Pf Dd2 inh | Tcruzi prolif
COc1ccc(NC(=O)N(C)C[C@H]2Oc3ccc(NC(=O)CCC(F)(F)F)cc3C(=O)N([C@H](C)CO)C[C@@H]2C)cc1 | 0 | - | 0 | 0
O=C(Nc1ccccc1F)N1CCCCN2[C@@H](CO)[C@@H](c3ccc(C#Cc4ccccc4)cc3)[C@@H]2C1 | 0 | - | -89 | 0
C[C@H]1CCCCO[C@H](CN(C)C(=O)Nc2ccc(C(F)(F)F)cc2)[C@@H](C)CN([C@@H](C)CO)C(=O)c2cc(NC(=O)Nc3ccc(F)cc3)ccc2O1 | 0 | 0 | -80 | 0
C[C@@H]1CN([C@@H](C)CO)C(=O)c2cccc(NC(=O)Nc3ccccc3)c2O[C@H]1CN(C)Cc1ccc(C(=O)Nc2ccccc2N)cc1 | 0 | 0 | -86.5 | 0
C[C@@H]1CCCCO[C@H](CN(C)C(=O)Nc2cccc3ccccc23)[C@@H](C)CN([C@@H](C)CO)C(=O)c2cc(NC(=O)Nc3ccc(C(F)(F)F)cc3)ccc2O1 | 0 | 0 | -81 | 0
CS(=O)(=O)N1[C@H](C#N)[C@H](c2ccccc2-c2ccccc2)[C@H]1CO | 0 | - | -94 | -
COc1ccc(N(C(C)C(=O)Nc2ccc(Cl)c(Cl)c2)S(C)(=O)=O)cc1 (stereo not drawn) | - | 0 | - | -
C[C@@H]1CN([C@@H](C)CO)C(=O)c2cccc(NC(=O)Nc3ccccc3)c2O[C@@H]1CN(C)Cc1ccc(C(=O)Nc2ccccc2N)cc1 | 0 | - | -93.8 | 0
CC(C)NC(=O)N1[C@H](CO)[C@@H](c2ccccc2)C12CN(Cc1ccc(Cl)cc1)C2 | 0 | - | -87.5 | -
CCCC#Cc1cnc2c(c1)C(=O)N([C@H](C)CO)C[C@H](C)[C@@H](CN(C)Cc1cccnc1)O2 | 64 | 100 | 0 | 0
Cc1noc(C)c1NC(=O)Nc1ccc2c(c1)C(=O)N([C@@H](C)CO)C[C@@H](C)[C@H](CN(C)C(=O)C1CCCCC1)OCCCC[C@H](C)O2 | 0 | 0 | 0 | 0
CC(C)NC(=O)Nc1ccc2c(c1)C(=O)N(C)[C@H]1CC[C@H](CC(=O)Nc3ccccc3)O[C@H]1CO2 | 0 | - | -97.8 | 0
OC[C@@H]1[C@@H](c2ccccc2)C2(CN(CCC(F)(F)F)C2)N1Cc1ccccc1 | 0 | - | 0 | -
COCC(=O)N1C[C@@H](C)[C@H](OC)CN(C)C(=O)c2cc(NC(=O)C3CCC3)ccc2OC[C@H]1C | 0 | 0 | 0 | 0
C[C@@H]1CCCCO[C@H](CN(C)CC2CC2)[C@H](C)CN([C@H](C)CO)C(=O)c2cc(NC(=O)C3CCCCC3)ccc2O1 | 0 | - | -83 | 0
O=C(C1CCC1)N1CC2(C1)[C@@H](c1ccccc1)[C@@H](CO)N2C(=O)c1cccnc1 | 0 | - | 0 | -
COc1ccc(NC(=O)Nc2ccc3c(c2)C(=O)N([C@@H](C)CO)C[C@H](C)[C@@H](CN(C)S(=O)(=O)c2ccccc2)OCCCC[C@@H](C)O3)cc1 | 0 | 0 | 0 | 0
C[C@@H]1CCCCO[C@H](CN(C)C(=O)Nc2ccc3c(c2)OCO3)[C@H](C)CN([C@H](C)CO)C(=O)c2cc(NC(=O)Nc3ccc(C(F)(F)F)cc3)ccc2O1 | 0 | 0 | -88.6 | 0
